This data set can be described thus: Toxicity liver stage against HepG2, at 10uM. It is filed as cell-based. The arrangement: test concentration 10 uM, cell line HepG2-A16-CD81EGFP. The conditions noted are these: human, HepG2-A16-CD81EGFP cells; read-out: INHIBITION
In a few lines:
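Uninfected HepG2-A16-CD81EGFP cells, 3 × 10^3 per well, 1536-well, plated on prespotted compound at 10 μM final, parasite-free screening media added to match infected plates; puromycin 10 μM positive, DMSO 0.5% negative; run in parallel with 48 h PbLuc assay at 37 °C, 5% CO2; viability by CellTiter-Glo luminescence, normalized to controls.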
`CCN1CCN(C(=O)c2c[nH]c(C(C)C)n2)c2ccccc21`: the cytotoxicity at 10 µM is 11.2%.
For `CCC(C(=O)NCC1=CCN(C)CC1)c1ccccc1` (stereo not given) the value was -7.66%; for `CC(=O)Nc1ccc(CNC2CC(=O)N(Cc3cccc(F)c3)C2)cc1` (stereo not given), -6.98%; for `Cn1cc(CN2CC[C@@H](NS(C)(=O)=O)[C@@H]2Cc2cccnc2)cn1`, -74.4%.
In the case of `Cc1nn(C)c(C)c1C1CCCN1c1ncnc2c1CCC2` (stereo not given), the cytotoxicity at 10 µM turned out to be 13.1%.
To `Cc1ccsc1CN1CC2(CCN(C(=O)C3CC3)CC2)CC1C(=O)O` (stereo not given) belongs 3.24%.
For `CSC1(CNC(=O)NCc2sccc2C)CCOCC1` the value was -49.6%; for `CN(C)C(=O)[C@@]12CCO[C@@H]1CCN(Cc1ccc3c(c1)OCO3)C2`, 0.863%; for `Cc1cc(C)n(CC(C)NCc2cnc3c(C)cccn23)n1` (stereo not given), 1.44%.
For `O=C1C[C@@H]2CC[C@H](CN1)N2C(=O)CCc1ccc2c(c1)OCO2` the value was -5%; for `Cc1nc(N2CCCC2)nc2c1CN(C(=O)N1CCOCC1)CC2`, 6.17%; for `O=C(NC1CCC1)[C@H]1C[C@H]2NCCO[C@@H]2C1`, -131%.
In the case of `C[C@H]1CN(C(=O)N(C)C)C[C@@]12CCN(c1ccsc1)C2=O`, the cytotoxicity at 10 µM was -73.1%.
To `NC(=O)c1ccc(N2CCCCC2)c(NC(=O)c2cc(Br)ccc2Cl)c1` belongs 59.6%; to `Cc1cc(NC(=O)NCc2cccnc2OC(C)C)no1`, -11.5%; to `Cc1cc(C(=O)N2CCC3(C2)CN(c2cccnc2)C(=O)CN3C)[nH]n1` (stereo not given), 5.2%.
To `Cc1cc(C)n(C2CCCN(C(=O)CN(C)c3cnccn3)C2)n1` (stereo not given) belongs 3.36%.
In the case of `O=C(Nc1ccc(F)cc1)N1C[C@@H]2C[C@H](C(=O)N3CCOCC3)[C@H](C1)O2`, the cytotoxicity at 10 µM stood at 3.41%.
To `O=C(CCNc1ncccn1)NCc1cccc(OC(F)F)c1` belongs -1.75%.
For `Cc1nc(C)n(CC2CN(Cc3ccc4c(c3)OCCO4)CCO2)n1` (stereo not given) the value was -3.63%; for `Cn1c(CN2CCC(N3CCNC3=O)CC2)cc(=O)n(C)c1=O`, -2.03%.
For `COc1ccc(-c2nc(CN3CC(n4cccn4)C3)no2)cc1` the value was -3.08%.
Turning to `CN(Cc1nc(-c2ccco2)no1)C1CCCN(c2cccnn2)C1` (stereo not given), the cytotoxicity at 10 µM was -7.72%.
For `OCC1(CNC2CCc3cc4c(cc32)OCCO4)CC1` (stereo not given) the value was -3.37%; for `Cc1nc(C)n(CC2CCCN2CC(=O)NC2CCOCC2)n1` (stereo not given), -4.43%; for `CCn1nc(C)c2nc(C(C)C)nc(NCCCn3ccnc3)c21`, 10.8%.
To `CN(C)S(=O)(=O)N1CC[C@]2(C[C@H](OCc3ccccn3)CO2)C1` belongs 11.6%; to `O=C(NCc1cccc(Cl)c1)C1=NOC2(CCNC2)C1` (stereo not given), -0.0606%; to `NC(=O)C1CN(C(=O)Nc2ccc(SC(F)(F)F)cc2)CCO1` (stereo not given), -12.9%.
Take `CC(C)N(C)C[C@H]1OC[C@@H]2CCN(Cc3cccc(C#N)c3)C[C@@H]21`: the cytotoxicity at 10 µM is 9.28%.
To `CN(Cc1ccco1)C(=O)CN1CCCC1Cn1cccn1` (stereo not given) belongs 1.55%; to `O=C1CC2(CCCC2)C(=O)N1CC(O)COCc1ccccc1F` (stereo not given), 0.927%.
For `Cc1nccn1CCN(C)C(=O)C1CCN(C(=O)C2CCC2)CC1` the value was -1.45%.
`Cc1nc(C2CCCN2C(=O)Cc2ccc(F)cc2)nc(O)c1C` (stereo not given): the cytotoxicity at 10 µM was -30.4%.
In the case of `COc1cc2c(cc1CNC(=O)Cc1cc(C)[nH]n1)OC(C)C2` (stereo not given), the cytotoxicity at 10 µM is -13.8%.
To `CNc1nc(N2C[C@H](NC(=O)CCOC)[C@@H](C3CC3)C2)nc2c1CCC2` belongs 9.62%; to `Cc1cc2cc(C(=O)N3C[C@H](O)[C@]4(CCCO4)C3)ccc2o1`, -10.9%.
As to `Cc1cccc(COC[C@@]23CCC[C@@H]2CN(S(=O)(=O)N(C)C)C3)n1`, the cytotoxicity at 10 µM is -6.87%.
To `COCCCNC(=O)CN(C)C(=O)c1cc(C)ccc1N(C)C(C)C` belongs -4.84%.
To `COC(=O)Cn1ccc(=O)c2ccc(OC)cc21` belongs -20.7%; to `CN(C)C(=O)C1CN(Cc2ccsc2)CCN(S(C)(=O)=O)C1` (stereo not given), 14.4%.
For `COc1cccc(CN(C)Cc2nc3cc(C)ccc3[nH]2)c1O` the value was 2.74%; for `COc1cccc(OCC2CCCN(C(=O)CCn3ccnc3)C2)c1` (stereo not given), -19.8%.
Regarding `CCCC(=O)NC(C)(C)Cc1ccccc1OC`, the cytotoxicity at 10 µM stood at 5.55%.
For `N#CCCN(Cc1cccnc1)C(=O)c1ccn(-c2ccccc2)n1` the value was 13.9%; for `CCC(CC)c1cc(CNC(=O)N2CCCC(c3ncc[nH]3)C2)on1` (stereo not given), -2.02%.
To `CC(=O)N1CCCn2nc(CNS(=O)(=O)N3CCC(C)CC3)cc2C1` belongs 9.91%.
`CC1(C(=O)NCc2ccsc2)CCOCC1`: the cytotoxicity at 10 µM amounted to 5.73%.
For `Cc1nn(C)cc1C1CC(=O)Nc2c1cnn2C(C)(C)C` (stereo not given) the value was -5.45%; for `CN1CC2(CCCN(C(=O)c3cnc4ccc(F)cc4c3O)C2)OC1=O` (stereo not given), 6.25%; for `CC(C)(C)C(C#N)NC(=O)c1ccc(Oc2cccnc2)cc1` (stereo not given), 5.21%.
For `CN(C)CC(=O)N1CCC2(CC1)COCCN(Cc1ccncc1)C2` the value was -80.8%; for `COc1ccc(CNCc2c(C)nc3sc(C)cn23)c(OC)c1OC`, -1.99%.
To `Cc1noc(C)c1-c1ccc(C2CCCN2C(=O)c2ccncn2)nc1` (stereo not given) belongs -4.45%; to `CCOc1cc(CN(C)CCCC#N)ccc1OC(F)F`, -10.3%; to `CC(=O)Nc1nc2c(s1)C1(CCN(C)CC1)Nc1ccccc1S2`, -14.5%.
As for `Cn1cccc1C(=O)N1CCc2ncnc(C3CC3)c2CC1`, the cytotoxicity at 10 µM was determined as 5.17%.
Regarding `Fc1cccnc1OC[C@@]12CCO[C@@H]1CCN(CC1CCOCC1)C2`, the cytotoxicity at 10 µM is -14.6%.
For `CN(Cc1ccc2c(c1)OCO2)C(=O)c1ccn(C)c(=O)c1` the value was 3.01%; for `CN(C)S(=O)(=O)N1CCN(c2ccnc(N3CCCCC3)n2)CC1`, -1.48%; for `CCc1ncc2c(n1)CN(Cc1nc(-c3ccccn3)no1)CC2`, -20.9%.
To `Cc1cnn(CC(C)NCc2csc(-c3ncccn3)n2)c1` (stereo not given) belongs -6.94%.
On to `O=S(=O)(NCc1ccccc1)N1CCN(c2ncccn2)CC1`, for which the cytotoxicity at 10 µM came out at 4.7%.
For `COc1ncccc1CNC(=O)NC(C)Cn1cccn1` (stereo not given) the value was -12.5%.
For `CN(C)C(c1ccccn1)C1CCC(CNC(=O)CC2CCCC2)CC1` (stereo not given) the value was 9.43%; for `COc1ccc(CN(CC2CCCO2)C(=O)CN2CCCCC2=O)cc1` (stereo not given), -0.645%.
For `COc1ncccc1C(=O)N1CC[C@H]2C[C@H](c3nnc(C)[nH]3)O[C@@H]2C1` the value was 2.4%; for `CCc1nc(CC)n(CC(=O)NCc2ccccc2C)n1`, 15.2%.
For the compound `Cn1cnnc1C1CCCN1C(=O)Nc1cccc(OC(F)F)c1` (stereo not given), the cytotoxicity at 10 µM worked out at 8.25%.
To `Cn1cc(CN2CCOC(c3nccnc3-c3cccc(F)c3)C2)cn1` (stereo not given) belongs 8.12%; to `COc1cc(C)c(C2CC(=O)NCc3nc4sccn4c32)cc1C` (stereo not given), -2.19%; to `CCC(CC)C(=O)N1CCC2(CC1)c1ccccc1[C@@H](OC)[C@@H]2O`, 6.75%.
For `CCC(C(=O)Nc1ccc2nc(C)oc2c1)N1CCCC1=O` (stereo not given) the value was -41.9%; for `COCCNC(=O)N1CC(Cc2ccccc2F)C1`, -6.4%; for `COCc1nc(C(=O)N2CCCC2Cn2cc(C)cn2)cs1` (stereo not given), -1.36%.
For `COc1ccc(NC(=O)N2CCCCCC2c2ccncc2)cn1` (stereo not given) the value was 5.55%.
For `O=C(Cc1cccs1)N1C[C@H]2CC[C@@H](C1)N(Cc1ccccn1)C2=O`, the cytotoxicity at 10 µM turned out to be 1.07%.
To `CO[C@H]1C[C@@H](O)C12CCN(C(=O)NCc1ccco1)CC2` belongs -2.04%; to `CC(C)Cc1nc(CN2CCCC2Cn2cncn2)no1` (stereo not given), -8.66%; to `Cc1noc(Cl)c1CCC(=O)N1CCN(CC(C)(C)O)CC1`, 1.61%.
As to `CC(C)c1cc(C(=O)NCCc2nc3c(s2)CCC3)n(C)n1`, the cytotoxicity at 10 µM stood at 54.2%.
Take `CCc1ncc2c(n1)CN(c1nccc(C3CCCC3)n1)C2`: the cytotoxicity at 10 µM is -1.16%.
To `O=C(c1n[nH]c2c1CN(C1CCOCC1)CC2)N1CCCC1` belongs -2.39%; to `COCc1nc(C(=O)N2CCCC2c2ccccc2C)cs1` (stereo not given), 4.28%.
To `Clc1ccc2cccnc2c1CN1CCCC1Cn1cncn1` (stereo not given) belongs 3.91%; to `Cc1nn(C)cc1-c1ccnc(N(C)Cc2ccc(F)cc2)n1`, -3.85%; to `CC(C)(CNC(=O)C1(c2ccccc2)CCOCC1)C(=O)O`, 1.25%.
In the case of `Cc1ccc(-c2nc(CCNC(=O)NC3CCC(O)CC3)co2)cc1` (stereo not given), the cytotoxicity at 10 µM was -2.3%.
For `O=C(Cn1ncc2ccccc21)Nc1ccnn1CC1CCOC1` (stereo not given) the value was 3.03%; for `CCOCC1CN(C(=O)c2ccncc2)Cc2nn(C)cc21` (stereo not given), -5.82%; for `CC(C)(C)CN1CC(COc2ccccc2)Oc2ccncc2S1(=O)=O` (stereo not given), -65.3%.
To `Cc1nc(C(NC(=O)C2CCCC2)c2ccccc2F)no1` (stereo not given) belongs -3.79%; to `Cn1c(-c2ccccc2Cl)nc2cc(C(=O)NCCOCCO)cnc21`, -0.951%; to `Cc1ccc(C(=O)NC2CCCN(C)C2)c(=O)[nH]1` (stereo not given), -6.96%.
To `Cn1cc(C2CCCN2C(=O)CCc2cnn(-c3ccccc3)c2)cn1` (stereo not given) belongs -6.88%.

The values above are taken from ChEMBL document CHEMBL4513216, “Probing the Open Global Health Chemical Diversity Library for Multistage-Active Starting Points for Next-Generation Antimalarials” (ACS Infect Dis, 2020).
